# A selection: hits, their analogues and other compounds. The true share with any hit is near 7.9%.
# SF-1 act: activators of human SF-1, primary screen, cell-based, CHO-K1, Gal4-SF-1 LBD, luciferase luminescence; Steroidogenic factor 1 (Homo sapiens), Q13285; CHO-K1 Gal4-SF-1 LBD luciferase reporter; % increase over DMSO SF-1-specific signal; activation, % at 10 µM; actives 1.9% (n = 65,000); AID 522, 2006;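 active means activation above the mean activation of all tested compounds plus 3 SD, cut at about 50% in these data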
# Target sequence (Q13285 whole entry, looked up, the tested form may be a part): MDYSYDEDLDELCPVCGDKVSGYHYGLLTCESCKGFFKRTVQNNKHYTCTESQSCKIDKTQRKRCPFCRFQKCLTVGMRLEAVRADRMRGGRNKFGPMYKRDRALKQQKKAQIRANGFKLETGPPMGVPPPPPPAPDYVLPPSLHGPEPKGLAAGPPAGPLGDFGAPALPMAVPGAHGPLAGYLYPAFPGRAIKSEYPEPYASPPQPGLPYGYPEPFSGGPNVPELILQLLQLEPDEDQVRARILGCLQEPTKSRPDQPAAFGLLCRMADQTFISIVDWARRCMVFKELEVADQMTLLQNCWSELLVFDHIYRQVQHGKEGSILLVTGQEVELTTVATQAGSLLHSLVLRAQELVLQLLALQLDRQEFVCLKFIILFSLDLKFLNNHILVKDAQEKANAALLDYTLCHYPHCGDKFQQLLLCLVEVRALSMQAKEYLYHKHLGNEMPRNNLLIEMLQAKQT
#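 Material: CHO-K1 cells with Gal4–hSF-1 LBD chimera plus Gal4-driven luciferase / Input: 4,000 CHO-K1 cells per well / Incubation: compound exposure 20 h at 37 °C / Signal: luminescence read 15 min after SteadyLite luciferase reagent, after room-temperature equilibration / Read-out: percent activation versus DMSO / Benchmarks: DMSO negative control and −SF1 background wells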
# HEK293 NFkB inh: inhibitors of PMA/ionomycin-induced NF-kB reporter, primary screen, antigen receptor NF-kB inhibitor project, cell-based, HEK-293 luciferase reporter, luminescence; HEK-293 NF-kB luciferase reporter; inhibition, % at 3 µM; actives 0.21% (n = 62,000); AID 465, 2006;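 active means inhibition above the mean of all tested compounds plus 3 SD, cut at about 40% in these data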;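 further: 0% = stimulated DMSO wells and 100% = 10 µM reference inhibitor 5653914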
#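 Reagent: PMA plus ionomycin mix as NF-kB-activating stimulus. Assay system: NF-kB luciferase reporter HEK-293 cells. Technique: luminescence from luciferase substrate reagent. Incubation: 1 h compound pre-incubation, 16 h PMA/ionomycin at 37 °C. Benchmarks: DMSO only as uninhibited control, 10 µM reference inhibitor as full inhibition. Repeats: tested once.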
# D1 mod: D1 CRE-luciferase signal change, two-sided – cell-based, HEK293 D1, dopamine EC30, D1 allosteric modulator project, primary screen | D(1A) dopamine receptor (Homo sapiens), P21728 | dopamine EC30 potentiation; actives deviate in either direction | B-score at 10 µM | actives 5.9% (n = 58,000);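 active means luminescence count or its row- and column-corrected plate score outside the 99.7% band of the plate's sample wells, on either side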
# JNK3 blocker: JNK3 kinase activity inhibitors, primary screen, biochemical, human, purified enzyme | inhibition, % at 8 µM | Mitogen-activated protein kinase 10 (Homo sapiens), P53779 | actives 0.61% (n = 60,000) | HTS; in the data active means inhibition above about 17%;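 further: 0% = DMSO and 100% = reference inhibitor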
# RORa activator: activators of orphan receptor RORA, primary screen, cell-based, luminescence | CHO-K1 Gal4-RORA LBD luciferase reporter; percent increase over mock-subtracted basal signal | activation, % at 10 µM | actives 1.5% (n = 65,000) | AID 560, 2006;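 active means activation above the mean of all tested compounds plus 3 SD, cut at about 49% in these data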;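 further: 0% = DMSO-treated RORA cells and 100% = added signal equal to DMSO minus mock-transfected cells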
# Starred values were filed as active, the others as inactive; / = no result shown.
SMILES,SF-1 act,HEK293 NFkB inh,D1 mod,JNK3 blocker,RORa activator
O=C(Cc1ccccc1)Nc1ccc(C(=O)O)cc1,-14.1,14.0,1.26,9.0,1.6
CCOC(=O)c1c(-c2ccccc2)oc2ccc(O)c(CN3CCOCC3)c12,14.1,1.0,0.476,-1.2,-6.0
CC(C)CCn1c(NCCN(C)C)nc2c1c(=O)[nH]c(=O)n2C,-15.9,20.6,0.0514,2.0,-23.1
O=c1[nH]ncn2cccc12,0.4,19.7,/,2.5,5.5
COCCn1c(C)cc(C(=O)CSc2nnc(C)s2)c1C,-68.0,45.8*,-7.8*,-7.2,-68.1
Cn1c(=O)[nH]c(=O)c2c1nc(NC1CCCCC1)n2CC(=O)NC1CCCCC1,-12.3,4.7,-0.693,2.0,-3.3
Cc1ccc2nc(NC(=O)C3CCCN(S(=O)(=O)c4cnc[nH]4)C3)sc2c1 (stereo not given),25.9,-12.7,0.996,-0.9,54.0*
CCOCC(=O)Nc1nnc(C2CCCCC2)s1,19.8,-5.1,-0.13,/,50.5*
Clc1ccc(OCc2nc(-c3ccncc3)no2)c(Br)c1,43.9,-53.7,-1.73,-1.0,58.9*
CCOc1ccc(OCc2cccc(C(=O)N3CCCC3)c2)cc1,-13.9,-2.6,-3.94*,-6.3,-2.0
COCC(=O)Nc1nnc(C2CCCCC2)s1,34.3,12.5,-0.122,-6.1,51.5*
Oc1ccccc1C1=Nc2ncnn2C(c2ccc(F)cc2)C1 (stereo not given),-12.2,11.3,1.51,0.0,3.1
O=C(C1CCCN(S(=O)(=O)c2cnc[nH]2)C1)N1CC(=O)N(CCc2ccccc2)C(=O)C1 (stereo not given),-13.1,4.7,0.0418,-6.4,-6.4
Cc1cc(N2CCN(c3ccccc3)CC2)nc(NCc2ccccc2)n1,-10.0,-7.7,-3.54*,-2.7,6.8
O=C(COc1ccc(Cl)cc1Cl)Nc1ccc(Cl)cn1,30.8,-43.8,/,5.9,29.8
Clc1cccc(Cl)c1-c1nnc2ccc(N3CCOCC3)nn12,-17.3,16.7,1.44,4.2,-0.4
COc1ccccc1NC(=O)c1nc[nH]c1C(=O)Nc1ccccc1OC,1.9,19.2,0.838,1.3,5.7
CCc1nn(C(C)C(=O)N2CCc3ccccc3C2)c(=O)c2cc3occc3n12 (stereo not given),-16.8,20.1,1.68,9.0,-34.1
O=C(O)c1ccccc1C(=O)Nc1ccccc1,-17.9,32.6,-0.906,-1.2,-8.3
Clc1ccccc1OCCn1cnc2ccccc21,-7.7,-2.7,0.0152,-0.1,51.1*
COC(=O)c1ccc(-c2nc(O)c3cnccn23)cc1,8.8,0.6,-0.662,-3.4,0.1
COc1ccc(C2C3=C(CC(c4ccco4)CC3=O)Nc3ccccc3N2C(C)=O)cc1 (stereo not given),-0.4,14.9,-0.187,-0.4,-6.4
CC1(C)CC(=O)c2cc(OCC(=O)NCc3cccnc3)ccc2O1,10.9,10.1,1.51,3.1,-14.8
c1ccc(-c2noc(CN3CCN(c4ccccc4)CC3)n2)cc1,-1.3,-20.1,0.105,3.9,-9.3
O=C(Nc1ccc(O)cc1)c1ccc(C(=O)c2ccccc2)o1,-14.8,13.3,-3.19*,2.2,-1.0
SMILES,SF-1 act,HEK293 NFkB inh,D1 mod,JNK3 blocker,RORa activator
Cc1ccc(-c2nnc(SCc3ccccc3F)o2)cc1,19.4,-27.4,-2.09,1.8,32.7
Cc1ccc(C2/C(=C(\O)c3cnn(-c4ccccc4)c3C)C(=O)C(=O)N2CCN(C)C)o1 (stereo not given),52.7*,/,-0.494,3.2,8.6
Cc1nnc2c3ccccc3c(-c3ccccc3)nn12,3.3,19.4,14.5*,10.0,-14.8
O=C(Cc1coc(-c2ccc(F)cc2)n1)N1CCOCC1,-4.4,11.3,0.156,-4.1,20.0
N#Cc1c(NC(=O)c2nc3ncccn3n2)sc2c1CCCCC2,14.5,-50.4,-4.29*,0.4,32.0
O=C1NC(c2ccncc2)Nc2ccccc21 (stereo not given),-13.2,16.9,-0.334,0.5,-28.9
Cc1ccc(C2NC(=O)c3ccccc3N2)s1 (stereo not given),89.4*,-17.1,-0.201,7.8,76.6*
O=C(c1ccc(CS(=O)(=O)c2cccc(C(F)(F)F)c2)o1)N1CCN(c2ccccn2)CC1,-8.0,13.0,-0.00511,-5.6,23.4

# Assay outcomes from PubChem.
